ChEMBL document CHEMBL3627607, “A Novel Pyrazolopyridine with in Vivo Activity in Plasmodium berghei- and Plasmodium falciparum-Infected Mouse Models from Structure-Activity Relationship Studies around the Core of Recently Identified Antimalarial Imidazopyridazines” (J Med Chem, 2015)
Activity calls are given as the source filed them. The rule behind the calls is not given here.

Assays:
Plasmodium falciparum [1] = assay: Antiplasmodial activity against multidrug resistant Plasmodium falciparum K1 infected in human erythrocytes after 48 hrs by [3H]-hypoxanthine incorporation assay; type: functional, organism-based
Plasmodium falciparum [2] = assay: Antiplasmodial activity against drug sensitive Plasmodium falciparum NF54 infected in human erythrocytes after 48 hrs by [3H]-hypoxanthine incorporation assay; type: functional, organism-based
Liver microsome [3] = assay: Metabolic stability of the compound in human liver microsomes assessed as compound remaining at 0.1 uM after 30 mins by LC-MS/MS analysis; type: ADME; conditions: 0.5 h
Liver microsome [4] = assay: Metabolic stability of the compound in rat liver microsomes assessed as compound remaining at 0.1 uM after 30 mins by LC-MS/MS analysis; type: ADME; conditions: 0.5 h
[5] = Metabolic stability of the compound in mouse liver microsomes assessed as compound remaining at 0.1 uM after 30 mins by LC-MS/MS analysis; type: ADME; conditions: 0.5 h
[6] = target: Voltage-gated inwardly rectifying potassium channel KCNH2 (Homo sapiens, UniProt Q12809); assay: Inhibition of human ERG potassium channel by ionworks patch-clamp electrophysiology assay
Plasmodium berghei [7] = assay: Antiplasmodial activity against Plasmodium berghei ANKA expressing GFP infected in mouse assessed as reduction of parasitemia level at 30 mg/kg, po qd for 4 days; type: functional; set-up: scale not given: the % may be the effect or the level left
Plasmodium berghei [8] = assay: Antiplasmodial activity against Plasmodium berghei ANKA expressing GFP infected in mouse assessed as means survival days at 30 mg/kg, po qd for 4 days; type: functional
Plasmodium falciparum [9] = assay: Antiplasmodial activity against Plasmodium falciparum 3D7 infected in po dosed non-myelodepleted NOD-SCID IL2Rgammanull mouse engrafted with human erythrocytes assessed as reduction of parasitemia level administered qd for 4 days; type: functional; conditions: 3D7, po, 96 h
Method in brief: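 P. falciparum-infected engrafted NSG mice were dosed orally once daily for four consecutive days. Blood parasitemia was monitored, and a 90% effective dose was derived along with the blood exposure at that dose.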

[10] = Selectivity index, ratio of IC50 for CHO cells to IC50 for multidrug resistant Plasmodium falciparum K1; type: toxicity, cell-based; conditions: hamster, read-out: Ratio IC50
[11] = Selectivity index, ratio of IC50 for CHO cells to IC50 for Plasmodium falciparum NF54; type: toxicity, cell-based; conditions: hamster, read-out: Ratio IC50
[12] = Selectivity index, ratio of IC50 for African green monkey VERO cells to IC50 for multidrug resistant Plasmodium falciparum K1; type: toxicity, cell-based; conditions: read-out: Ratio IC50
[13] = Selectivity index, ratio of IC50 for African green monkey VERO cells to IC50 for Plasmodium falciparum NF54; type: toxicity, cell-based; conditions: read-out: Ratio IC50
Plasmodium berghei [14] = assay: Antiplasmodial activity against Plasmodium berghei ANKA expressing GFP infected in mouse assessed as reduction of parasitemia level at 50 mg/kg, po qd for 4 days measured on day 4 post last dose by flow cytometric analysis relative to control; type: functional; set-up: scale not given: the % may be the effect or the level left
Method in brief: (§1)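 Mice (n = 3) infected with GFP-transfected P. berghei ANKA. Test agents were suspended in HPMC vehicle (0.5% w/v hydroxypropylmethylcellulose, 0.5% v/v benzyl alcohol, 0.4% v/v Tween 80, 0.9% w/v NaCl in water). Dosed orally at 4, 24, 48 and 72 h post-infection. Parasitemia read by flow cytometry on day 4 (96 h), detection limit 0.1%. Activity = control-minus-treated mean % parasitemia, relative to control.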

Plasmodium berghei [15] = assay: Antiplasmodial activity against Plasmodium berghei ANKA expressing GFP infected in mouse assessed as means survival days at 50 mg/kg, po qd for 4 days; type: functional
Method in brief: (§2)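 Mice (n = 3) infected with GFP-transfected P. berghei ANKA. Compounds dissolved or suspended in HPMC vehicle (0.5% w/v hydroxypropylmethylcellulose, 0.5% v/v benzyl alcohol, 0.4% v/v Tween 80, 0.9% w/v NaCl in water). Dosed orally 4, 24, 48 and 72 h after infection. Parasitemia read by flow cytometry (detection limit 0.1%). Survival recorded as mean survival time in days.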

[16] = Drug level in mouse blood at 50 mg/kg, po after 1 hr; type: ADME, organism-based; conditions: read-out: Drug uptake
Method in brief: (§3)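 Snapshot whole-blood levels of parent and its sulfone metabolite at 1, 4 and 24 h after the first 50 mg/kg oral dose. Samples came from the P. berghei-infected efficacy mice, dosed in HPMC suspension vehicle.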

[17] = Drug level in mouse blood at 50 mg/kg, po after 4 hrs; type: ADME, organism-based; conditions: read-out: Drug uptake; method in brief: as §3
[18] = (§4) Drug level in mouse blood at 50 mg/kg, po after 24 hrs; type: ADME, organism-based; conditions: blood, read-out: Drug uptake; method in brief: as §3
[19] = Half life in rat at 5 mg/kg, iv; type: ADME, organism-based; conditions: in vivo
[20] = Plasma clearance in rat at 5 mg/kg, iv; type: ADME, organism-based
[21] = Volume of distribution in rat at 5 mg/kg, iv; type: ADME, organism-based; conditions: in vivo
[22] = Half life in rat at 15 mg/kg, po; type: ADME, organism-based; conditions: in vivo
[23] = Oral bioavailability in rat at 15 mg/kg; type: ADME, organism-based; conditions: in vivo
Plasmodium berghei [24] = assay: Antiplasmodial activity against sporozoite stage of Plasmodium berghei expressing luciferase infected in human HepG2-A16-CD81EGFP cells preincubated with cells for 18 hrs followed by protozoal infection measured after 48 hrs by bioluminescence assay; type: functional, organism-based
Method in brief: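 HepG2 cells were pretreated 18 h with compound, then infected with freshly dissected luciferase-expressing P. berghei sporozoites. After a further 48 h with compound, viability of exoerythrocytic forms and of HepG2 host cells was read by bioluminescence.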

[25] = Solubility of the compound in 0.01M HCl at pH 2 by Nephelometric analysis; type: physicochemical; conditions: buffer
Blood = assay: as §4; type: ADME, organism-based; conditions: in vivo, 24 h, BLD = below limit of detection; method in brief: as §3
[26] = Half life in rat at 20 mg/kg, po; type: ADME, organism-based; conditions: in vivo
[27] = Oral bioavailability in rat at 20 mg/kg; type: ADME, organism-based; conditions: in vivo
Plasmodium berghei [28] = assay: Antiplasmodial activity against Plasmodium berghei ANKA expressing GFP infected in mouse assessed as mouse cured from disease at 50 mg/kg, po qd for 4 days; type: functional, organism-based
Plasmodium berghei [29] = assay: Antiplasmodial activity against Plasmodium berghei ANKA expressing GFP infected in mouse assessed as reduction of parasitemia level at 10 mg/kg, po qd for 4 days measured on day 4 post last dose by flow cytometric analysis relative to control; type: functional; set-up: scale not given: the % may be the effect or the level left; method in brief: as §1
Plasmodium berghei [30] = assay: Antiplasmodial activity against Plasmodium berghei ANKA expressing GFP infected in mouse assessed as means survival days at 10 mg/kg, po qd for 4 days; type: functional; method in brief: as §2
Plasmodium berghei [31] = assay: Antiplasmodial activity against Plasmodium berghei ANKA expressing GFP infected in mouse assessed as reduction of parasitemia level at 3 mg/kg, po qd for 4 days measured on day 4 post last dose by flow cytometric analysis relative to control; type: functional; set-up: scale not given: the % may be the effect or the level left; method in brief: as §1
Plasmodium berghei [32] = assay: Antiplasmodial activity against Plasmodium berghei ANKA expressing GFP infected in mouse assessed as means survival days at 3 mg/kg, po qd for 4 days; type: functional; method in brief: as §2

Sequence of Voltage-gated inwardly rectifying potassium channel KCNH2 (Q12809 whole entry): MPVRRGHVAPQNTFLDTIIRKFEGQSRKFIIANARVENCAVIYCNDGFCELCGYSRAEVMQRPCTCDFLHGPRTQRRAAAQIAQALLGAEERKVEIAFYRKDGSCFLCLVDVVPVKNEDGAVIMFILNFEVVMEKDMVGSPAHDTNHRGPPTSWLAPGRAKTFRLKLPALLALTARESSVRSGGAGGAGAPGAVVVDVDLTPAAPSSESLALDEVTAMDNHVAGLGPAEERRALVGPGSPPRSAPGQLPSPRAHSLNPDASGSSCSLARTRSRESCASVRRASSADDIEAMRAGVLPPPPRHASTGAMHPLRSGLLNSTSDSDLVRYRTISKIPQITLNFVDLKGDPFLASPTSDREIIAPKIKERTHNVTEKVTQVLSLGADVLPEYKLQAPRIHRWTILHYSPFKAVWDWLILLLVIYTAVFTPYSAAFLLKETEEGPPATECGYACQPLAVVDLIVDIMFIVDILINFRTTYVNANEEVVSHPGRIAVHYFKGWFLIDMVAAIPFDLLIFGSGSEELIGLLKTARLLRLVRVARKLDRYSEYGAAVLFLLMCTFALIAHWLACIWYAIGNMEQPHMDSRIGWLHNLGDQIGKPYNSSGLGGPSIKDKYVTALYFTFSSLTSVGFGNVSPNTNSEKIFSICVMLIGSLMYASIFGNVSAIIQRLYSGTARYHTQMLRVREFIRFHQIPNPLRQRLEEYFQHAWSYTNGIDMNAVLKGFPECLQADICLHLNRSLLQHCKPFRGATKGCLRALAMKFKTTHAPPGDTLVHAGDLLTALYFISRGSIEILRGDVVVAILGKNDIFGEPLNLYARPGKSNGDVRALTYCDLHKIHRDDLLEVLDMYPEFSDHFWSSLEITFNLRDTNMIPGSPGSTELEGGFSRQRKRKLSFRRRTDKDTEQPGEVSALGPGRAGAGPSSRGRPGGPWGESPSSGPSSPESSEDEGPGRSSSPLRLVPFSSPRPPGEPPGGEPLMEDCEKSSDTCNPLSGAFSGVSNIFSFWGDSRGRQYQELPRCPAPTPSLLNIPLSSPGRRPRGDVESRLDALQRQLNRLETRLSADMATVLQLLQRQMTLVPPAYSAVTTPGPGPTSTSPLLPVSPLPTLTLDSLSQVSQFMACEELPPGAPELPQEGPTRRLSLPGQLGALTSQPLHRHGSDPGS

Structure (SMILES)	IC50 (Plasmodium falciparum [1]) [nM]	IC50 (Plasmodium falciparum [2]) [nM]	Stability (Liver microsome [3])	Stability (Liver microsome [4])	Stability [5]	Activity (Plasmodium berghei [14]) [%]	MSD (Plasmodium berghei [15]) [days]	further results
CS(=O)(=O)c1ccc(-c2cnc3ccc(-c4cccc(S(C)(=O)=O)c4)cn23)cc1	113	150	Stable	Stable	Stable			IC50 [6]: 4.8 µM
C[C@H]1[C@H](OC(=O)CCC(=O)O)O[C@@H]2O[C@@]3(C)CC[C@H]4[C@H](C)CC[C@@H]1[C@@]24OO3 [ARTESUNATE]	4	3						Activity (Plasmodium berghei [7]): 99%; MSD (Plasmodium berghei [8]): 10 days; ED90 (Plasmodium falciparum [9]): 11.1 mg/kg
O[C@@H](c1cc(C(F)(F)F)nc2c(C(F)(F)F)cccc12)[C@H]1CCCCN1 (relative stereo) [(S,R)-MEFLOQUINE]								Activity (Plasmodium berghei [7]): 99.9%; MSD (Plasmodium berghei [8]): 29 days; ED90 (Plasmodium falciparum [9]): 7.7 mg/kg
CS(=O)(=O)c1ccc(-c2cnn3ccc(-c4cccc(S(C)(=O)=O)c4)cc23)cc1		8	Stable	Stable	Stable	60	4	selectivity ratio [10]: > 1000; selectivity ratio [11]: > 1000; selectivity ratio [12]: > 1000; selectivity ratio [13]: > 1000; IC50 [6]: > 33 µM; concentration at 1 h [16]: 7600 nM; concentration at 4 h [17]: 486 nM; concentration at 24 h [18]: 290 nM; half-life [19]: 246 min; clearance [20]: 13.9 mL/min/kg; Vd [21]: 4.8 L/kg; half-life [22]: 156 min; bioavailability [23]: 1%; IC50 (Plasmodium berghei [24]): 6.6 nM
CCc1nc(N)nc(N)c1-c1ccc(Cl)cc1 [PYRIMETHAMINE]								ED90 (Plasmodium falciparum [9]): 0.9 mg/kg
CS(=O)(=O)c1ccc(-c2nnc3ccc(-c4cccc(C(F)(F)F)c4)cn23)cc1	> 1000	> 1000						
CS(=O)(=O)c1ccc(-c2cnc3ccc(-c4cccc(S(=O)(=O)C5CC5)c4)nn23)cc1			Stable	Stable	Stable			
CS(=O)(=O)c1ccc(-c2cnn3ccc(-c4cccc(S(C)(=O)=O)c4)nc23)cc1	2.2	2.6	Stable	Stable	Stable			
CS(=O)(=O)c1ccc(-c2nnc3ccc(-c4cccc(S(C)(=O)=O)c4)cn23)cc1	> 1000	> 1000						
CS(=O)(=O)c1ccc(-c2cnc3cnc(-c4cccc(S(C)(=O)=O)c4)cn23)cc1		877	Stable	Stable	Stable			solubility [25]: soluble
CS(=O)(=O)c1ccc(-c2cnn3c2NC(c2cccc(S(=O)(=O)C4CC4)c2)CC3)cc1 (stereo unspecified)	46	44	Stable	Stable	Stable	78	7	selectivity ratio [10]: > 1000; selectivity ratio [11]: > 1000; selectivity ratio [12]: > 1000; selectivity ratio [13]: > 1000; solubility [25]: soluble; concentration at 1 h [16]: 456 nM; concentration at 4 h [17]: 177 nM; Drug uptake (Blood): BLD
CS(=O)(=O)c1ccc(-c2nnc3ccc(-c4cccc(S(C)(=O)=O)c4)nn23)cc1		> 2340						
CS(=O)(=O)c1ccc(-c2cnn3ccc(-c4cccc(S(=O)(=O)C5CC5)c4)nc23)cc1	0.37	0.42	Stable	Stable	Stable	86	7	concentration at 1 h [16]: 169 nM; concentration at 4 h [17]: 145 nM; concentration at 24 h [18]: < 10 nM; half-life [26]: 468 min; bioavailability [27]: 1%; half-life [19]: 168 min; clearance [20]: 1.1 mL/min/kg; Vd [21]: 0.3 L/kg; IC50 (Plasmodium berghei [24]): 0.61 nM
CCN(CC)CCCC(C)Nc1ccnc2cc(Cl)ccc12 (stereo unspecified) [CHLOROQUINE]								ED90 (Plasmodium falciparum [9]): 4.3 mg/kg
CS(=O)(=O)c1ccc(-c2cnc3ccc(-c4cccc(S(C)(=O)=O)c4)nn23)cc1			Stable	Stable	Stable	99.8	7	selectivity ratio [10]: > 1000; selectivity ratio [11]: > 1000; selectivity ratio [12]: > 1000; selectivity ratio [13]: > 1000; IC50 [6]: 0.9 µM; IC50 (Plasmodium berghei [24]): 4.1 nM
CS(=O)(=O)c1ccc(-c2cnc3ccc(-c4cccc(C(F)(F)F)c4)nn23)cc1	46	60	Stable	Stable	Stable	99.8	>30	Activity (Plasmodium berghei [28]): Active; Activity (Plasmodium berghei [29]): 70%; MSD (Plasmodium berghei [30]): 7 days; Activity (Plasmodium berghei [31]): <40%; MSD (Plasmodium berghei [32]): 4 days
CS(=O)(=O)c1ccc(-c2cnc3ncc(-c4cccc(S(C)(=O)=O)c4)cn23)cc1	> 1000	> 1000						
C[S+]([O-])c1ccc(-c2cnc3ccc(-c4cccc(S(=O)(=O)C5CC5)c4)nn23)cc1 (stereo unspecified)			Stable	Stable	Stable	99.8	>30	Activity (Plasmodium berghei [28]): Active; Activity (Plasmodium berghei [29]): 99.6%; MSD (Plasmodium berghei [30]): 8 days; Activity (Plasmodium berghei [31]): 98%; MSD (Plasmodium berghei [32]): 7 days
CS(=O)(=O)c1ccc(-c2cnn3c2NC(c2cccc(C(F)(F)F)c2)CC3)cc1 (stereo unspecified)		< 100						
CS(=O)(=O)c1ccc(-c2cnn3ccc(-c4cccc(C(F)(F)F)c4)nc23)cc1	43	48	Stable	Stable	Stable			
CS(=O)(=O)c1ccc(-c2cnn3ccc(-c4cccc(C(F)(F)F)c4)cc23)cc1		98	Stable	Stable	Stable			
CS(=O)(=O)c1ccc(-c2cnc3ccc(-c4cccc(S(=O)(=O)C5CC5)c4)cn23)cc1	38	46	Stable	Stable	Stable	99.5	10	selectivity ratio [10]: 700; selectivity ratio [11]: 700; selectivity ratio [12]: 700; selectivity ratio [13]: 700; half-life [26]: 234 min; bioavailability [27]: 51%; half-life [19]: 180 min; clearance [20]: 8.7 mL/min/kg; Vd [21]: 2.3 L/kg
